Laboratory results reported in ChEMBL document CHEMBL1799956, “Convergent synthesis and biological evaluation of 2-amino-4-(3',4',5'-trimethoxyphenyl)-5-aryl thiazoles as microtubule targeting agents” (J Med Chem, 2011).
Active and inactive are the calls of the source. The rule behind the calls is not given here.

Legend:
HeLa [1] = experiment: Cell cycle arrest in human HeLa cells assessed as increase of cell population at G2/M phase after 24 hrs using propidium iodide staining by flow cytometry; format: functional, cell-based
Tubulin (Homo sapiens) = Tubulin (Homo sapiens) (UniProt P68371+Q9H4B7+P0DPH7+P68366+Q13509+Q71U36+P04350+Q3ZCM7+P07437+P68363+Q9BQE3+Q6PEY2+Q13885+Q9BVA1+Q9BUF5); experiment: Induction of microtubule disassembly in human HeLa cells assessed as complete loss of microtubules at 100 nM after 24 hrs using DAPI-staining by fluorescence microscopy; format: cell-based
In short: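 HeLa cells were exposed to 10 or 100 nM compound for 24 or 48 h, then fixed. Microtubules were stained with FITC-conjugated anti-β-tubulin antibody and imaged by confocal/fluorescence microscopy at 60× magnification.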

HeLa [2] = experiment: Induction of apoptosis in human HeLa cells assessed as DNA condensation at 10 uM after 24 to 48 hrs using Giemsa's staining by microscopic analysis; format: functional, cell-based
In short: (§1)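 HeLa treated 48 h, Giemsa stained and examined by light microscopy at 60× magnification.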

HeLa [3] = experiment: Induction of cell cycle arrest at G2/M phase in human HeLa cells assessed as decrease in phosphorylated Cdc2(Y15) expression at 10 to 100 nM after 48 hrs by Western blot analysis; format: functional, cell-based
In short: (§2)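 Immunoblot of HeLa lysates after 24 or 48 h of compound treatment at the indicated concentrations. Probed for cyclin B1, p-Cdc2 Y15 and Cdc25c. Slower-migrating Cdc25c bands were taken as a change in phosphorylation.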

Jurkat [4] = experiment: Cell cycle arrest in human Jurkat cells assessed as decrease of cell population at S phase at 100 nM after 24 hrs using propidium iodide staining by flow cytometry; format: functional, cell-based
[5] = Antiproliferative activity against human vinblastine-resistant CEM/VBL100 cells overexpressing P-gp assessed as growth inhibition after 72 hrs by MTT assay; format: functional, cell-based; conditions: CEM/VBL100, 72 h
HT-29 = experiment: Antiproliferative activity against human HT-29 cells assessed as growth inhibition after 72 hrs by MTT assay; format: functional, cell-based; conditions: HT-29, 72 h
[6] = Antiproliferative activity against human taxol-resistant A549-T12 cells assessed as growth inhibition after 72 hrs by MTT assay; format: functional, cell-based; conditions: A549, 72 h
LoVo [7] = experiment: Antiproliferative activity against human LoVo cells assessed as growth inhibition after 72 hrs by MTT assay; format: functional, cell-based
LoVo [8] = experiment: Fold resistance, ratio of IC50 for human doxorubicin-resistant LoVo cells overexpressing P-gp to IC50 for human LoVo cells; format: functional
In short: (§3)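 Fold resistance taken as the ratio of IC50 in the resistant line to IC50 in the parental line, each IC50 from dose-response curves of at least three independent experiments.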

HeLa [9] = experiment: Cell cycle arrest in human HeLa cells assessed as decrease of cell population at S phase at 100 nM after 24 hrs using propidium iodide staining by flow cytometry; format: functional, cell-based
Jurkat [10] = experiment: Cell cycle arrest in human Jurkat cells assessed as decrease of cell population at G1 phase at 1 to 100 nM after 24 hrs using propidium iodide staining by flow cytometry; format: functional, cell-based
HeLa [11] = experiment: Cell cycle arrest in human HeLa cells assessed as decrease of cell population at G1 phase at 1 to 100 nM after 48 hrs using propidium iodide staining by flow cytometry; format: functional, cell-based
HeLa [12] = experiment: Induction of apoptosis in human HeLa cells assessed as increase in cell viability at 100 nM after 48 hrs by flow cytometry in presence of pan-caspase inhibitor z-VAD.fmk; format: functional, cell-based
In short: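 HeLa incubated 48 h with compound at 100 nM with or without z-VAD.fmk (100 μM); viability measured, mean ± SEM of three independent experiments.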

CCRF-CEM = experiment: Fold resistance, ratio of IC50 for human vinblastine-resistant CEM/VBL100 cells overexpressing P-gp to IC50 for human CEM cells; format: functional; in short: as §3
HeLa [13] = experiment: Induction of apoptosis in human HeLa cells assessed as reduction in p53 expression at […] after 48 hrs by Western blot analysis; format: functional, cell-based
In short: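 Western blot of HeLa whole-cell lysates, separated by SDS-PAGE and probed with antibodies to p-γH2AX Ser139, p53 and p21waf/cip1. Cells were treated at the indicated concentrations for 24 or 48 h.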

Jurkat [14] = experiment: Induction of apoptosis in human Jurkat cells assessed as DNA condensation at 10 uM after 24 to 48 hrs using Giemsa's staining by microscopic analysis; format: functional, cell-based
In short: (§4)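 Giemsa staining, then light-microscope examination of cell morphology. HeLa and Jurkat cells were exposed to compound for 24 and 48 h. Magnification 60×.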

HeLa [15] = experiment: Induction of apoptosis in human HeLa cells assessed as abnormal mitotic figures at 10 uM after 24 to 48 hrs using Giemsa's staining by microscopic analysis; format: functional, cell-based; in short: as §1
HeLa [16] = experiment: Induction of apoptosis in human HeLa cells assessed as formation of large cells at 100 uM after 24 to 48 hrs using Giemsa's staining by microscopic analysis; format: functional, cell-based; in short: as §1
Bos taurus = species: Bos taurus; experiment: Displacement of [3H]colchicine from bovine brain tubulin at 5 uM
In short: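 [3H]colchicine binding inhibition with tubulin at 1 μM, [3H]colchicine at 5 μM and test compound at 5 μM.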

HeLa [17] = experiment: Induction of morphological changes in human HeLa cells assessed as effect on arrangement and amount of F-actin at 10 nM after 24 hrs using phalloidintetramethylrhodamine B isothiocyanate staining by microscopy; format: functional, cell-based
In short: (§5)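 HeLa cells were incubated with compound for 24 h. F-actin was stained with a phalloidin–tetramethylrhodamine B isothiocyanate conjugate and nuclei were counterstained with DAPI. Cells were then examined by fluorescence microscopy.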

HeLa [18] = experiment: Induction of cell cycle arrest at G2/M phase in human HeLa cells assessed as decrease in Cdc25C expression at 100 nM after 48 hrs by Western blot analysis; format: functional, cell-based; in short: as §2
HeLa [19] = experiment: Cell cycle arrest in human HeLa cells assessed as increase of cell population at G2/M phase at 1 to 100 nM after 48 hrs using propidium iodide staining by flow cytometry; format: functional, cell-based
A549 = experiment: Fold resistance, ratio of IC50 for human taxol-resistant A549-T12 cells to IC50 for human A549 cells; format: functional
HeLa [20] = experiment: Induction of apoptosis in human HeLa cells assessed as decrease in Bcl2 expression at […] after 48 hrs by Western blot analysis; format: functional, cell-based
In short: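 Treated HeLa whole-cell lysates separated by SDS-PAGE and immunoblotted for PARP cleavage, Bcl-2, Bax, pro-caspase-9 and pro-caspase-2.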

HeLa [21] = experiment: Induction of apoptosis in human HeLa cells assessed activation of caspase 9 at 10 to 100 nM after 48 hrs by Western blot analysis
Jurkat [22] = experiment: Induction of apoptosis in human Jurkat cells assessed as formation of large cytoplasmic vacuoles at 100 uM after 24 to 48 hrs using Giemsa's staining by microscopic analysis; format: functional, cell-based; in short: as §4
HeLa [23] = experiment: Induction of morphological changes in human HeLa cells assessed as effect on arrangement and amount of F-actin at 100 nM after 24 hrs using phalloidintetramethylrhodamine B isothiocyanate staining by microscopy; format: functional, cell-based; in short: as §5
Jurkat [24] = experiment: Cell cycle arrest in human Jurkat cells assessed as increase of cell population at G2/M phase after 24 hrs using propidium iodide staining by flow cytometry; format: functional, cell-based

Which Activity (HeLa [1]) does the source give for CCOc1ccc(-c2sc(N)nc2-c2cc(OC)c(OC)c(OC)c2)cc1 here?
The Activity was “Dose-dependent effect”.

What about the Activity (Tubulin (Homo sapiens)) of the same compound?
Its Activity is “Active”.

What about the Activity (HeLa [2]) of the same compound?
Its Activity is “Active”.

And the Activity (HeLa [3])?
The Activity was “Active”.

What about the Activity (Jurkat [4]) of the same compound?
The Activity was “Active”.

And the IC50 [5]?
The IC50 was 0.8 nM.

What about the IC50 (HT-29) of the same compound?
The IC50 was 38.2 nM.

And the IC50 [6]?
The IC50 was 0.2 nM.

What about the IC50 (LoVo [7]) of the same compound?
Its IC50 is 0.7 nM.

And the “Ratio IC50” value (LoVo [8])?
Its value is 0.9.

What about the Activity (HeLa [9]) of the same compound?
Its Activity is “Active”.

And the Activity (Jurkat [10])?
The Activity was “Active”.

And the Activity (HeLa [11])?
Its Activity is “Active”.

And the Activity (HeLa [12])?
Its Activity is “inactive”.

What about the “Ratio IC50” value (CCRF-CEM) of the same compound?
The value was 0.9.

What about the Activity (HeLa [13]) of the same compound?
The Activity was “Active”.

What about the Activity (Jurkat [14]) of the same compound?
The Activity was “Active”.

What about the Activity (HeLa [15]) of the same compound?
The Activity was “Active”.

And the Activity (HeLa [16])?
Its Activity is “Active”.

And the inhibition (Bos taurus)?
Its inhibition is 95%.

And the Activity (HeLa [17])?
Its Activity is “Active”.

What about the Activity (HeLa [18]) of the same compound?
Its Activity is “Active”.

And the Activity (HeLa [19])?
The Activity was “Active”.

And the “Ratio IC50” value (A549)?
The value was 2.2.

And the Activity (HeLa [20])?
The Activity was “Active”.

And the Activity (HeLa [21])?
Its Activity is “inactive”.

What about the Activity (Jurkat [22]) of the same compound?
The Activity was “Active”.

And the Activity (HeLa [23])?
The Activity was “Active”.

What about the Activity (Jurkat [24]) of the same compound?
The Activity was “Dose-dependent effect”.
